From ChEMBL document CHEMBL3588823, “Design, synthesis and biological evaluation of novel 5-oxo-2-thioxoimidazolidine derivatives as potent androgen receptor antagonists” (Eur J Med Chem, 2015)

Test system: LNCaP
Assay: Antiproliferative activity against human LNCAP cells after 3 days
Format: functional, cell-based
Conditions: Homo sapiens, LNCaP, 72 h; read-out: IC50
In short: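 LNCaP cells seeded at 10,000 per well in RPMI 1640 with 10% charcoal-stripped serum and 1% AAS, then held 3 days at 37 °C. Medium was then replaced with serial compound dilutions, either without DHT (agonism mode) or with DHT (antagonism mode).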

Structure (SMILES) | IC50
CNC(=O)c1ccc(N2C(=S)N(c3ccc(C#N)c(C(F)(F)F)c3)C(=O)C23CCOCC3)cc1F | 540 nM
CNC(=O)c1ccc(N2C(=S)N(c3ccc(C#N)c(C(F)(F)F)c3)C(=O)C23CCN(C)CC3)cc1F | > 10000 nM

Target: T1, Androgen receptor (Homo sapiens, UniProt P10275)
T1 sequence (P10275 whole entry): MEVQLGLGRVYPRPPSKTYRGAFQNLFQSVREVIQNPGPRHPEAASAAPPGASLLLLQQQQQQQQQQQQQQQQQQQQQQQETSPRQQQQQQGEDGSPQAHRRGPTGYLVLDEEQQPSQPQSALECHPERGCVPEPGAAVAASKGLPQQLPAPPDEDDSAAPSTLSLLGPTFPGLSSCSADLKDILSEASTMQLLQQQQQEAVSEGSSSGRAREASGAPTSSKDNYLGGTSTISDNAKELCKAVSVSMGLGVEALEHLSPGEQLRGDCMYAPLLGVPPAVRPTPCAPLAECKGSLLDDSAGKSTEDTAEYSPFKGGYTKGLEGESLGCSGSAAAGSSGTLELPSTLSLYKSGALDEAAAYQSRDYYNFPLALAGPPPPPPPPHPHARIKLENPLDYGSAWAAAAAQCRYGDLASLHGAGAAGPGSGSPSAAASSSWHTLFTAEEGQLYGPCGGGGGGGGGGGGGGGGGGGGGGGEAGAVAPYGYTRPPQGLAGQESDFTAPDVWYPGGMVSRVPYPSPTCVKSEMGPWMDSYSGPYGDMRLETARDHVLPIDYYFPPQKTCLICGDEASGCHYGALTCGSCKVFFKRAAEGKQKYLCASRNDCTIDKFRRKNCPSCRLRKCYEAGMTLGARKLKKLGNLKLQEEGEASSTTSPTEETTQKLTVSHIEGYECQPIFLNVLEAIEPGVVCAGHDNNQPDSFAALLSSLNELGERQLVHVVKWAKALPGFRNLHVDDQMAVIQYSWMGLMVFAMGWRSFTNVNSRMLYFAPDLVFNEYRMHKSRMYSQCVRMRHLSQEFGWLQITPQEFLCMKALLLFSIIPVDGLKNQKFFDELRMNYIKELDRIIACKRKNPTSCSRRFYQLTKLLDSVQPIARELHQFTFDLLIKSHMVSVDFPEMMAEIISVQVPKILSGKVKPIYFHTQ
Assay: Antagonist activity at androgen receptor (unknown origin)
Conditions: not given

Structure (SMILES) | Ki
CNC(=O)c1ccc(N2C(=S)N(c3ccc(C#N)c(C(F)(F)F)c3)C(=O)C23CCOCC3)cc1F | 126 nM
